Source: ChEMBL document CHEMBL1949612, “Design, synthesis, and functionalization of dimeric peptides targeting chemokine receptor CXCR4” (J Med Chem, 2011)
*1 amine or outer side, *2 acyl side, *3 side chain or, on linkers, in order; H or OH if unused. Where a SMILES comes first, the peptide text is derived from it. Bridges are numbered along the chain shown (N, C = ends). Roman numbers before positions name the chains, in order. [ ]: non-standard residue; d: D form. The star is where a group is joined. C16 diacid = O=C(O)CCCCCCCCCCCCCCC(=O)*; Sebacoyl = O=C(CCCCCCCCC(=O)[*:2])[*:1]; 2Nal = N[C@@H](Cc1ccc2ccccc2c1)C(=O)O; Suberoyl = O=C(CCCCCCC(=O)[*:2])[*:1]; Adipoyl = O=C(CCCCC(=O)[*:2])[*:1]; Glutaryl = O=C(CCCC(=O)[*:2])[*:1]; dNMeOrn = CN[C@H](CCCN)C(=O)O; Suc = O=C(CCC(=O)[*:2])[*:1]

Target: C-X-C chemokine receptor type 4 (Homo sapiens, UniProt P61073)
Assay: Displacement of [125I]-CPCR4 from CXCR4 receptor in human Jurkat cells after 2 hrs by gamma counting
Assay type: cell-based
Summary of the method: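 Whole Jurkat cells (400000 per tube) in PBS/0.2% BSA were incubated with ~0.1 nM (3.1 kBq) 125I-CPCR4 and test peptide at 10^-11 to 10^-5 M, shaken 2 h at RT. Nonspecific binding was taken with 1 μM unlabeled CPCR4. Cells were pelleted, washed twice with cold PBS, and bound activity was counted. Runs were done in triplicate, repeated 2–3 times. IC50 was fitted by nonlinear regression.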

Sequence of C-X-C chemokine receptor type 4 (P61073 whole entry): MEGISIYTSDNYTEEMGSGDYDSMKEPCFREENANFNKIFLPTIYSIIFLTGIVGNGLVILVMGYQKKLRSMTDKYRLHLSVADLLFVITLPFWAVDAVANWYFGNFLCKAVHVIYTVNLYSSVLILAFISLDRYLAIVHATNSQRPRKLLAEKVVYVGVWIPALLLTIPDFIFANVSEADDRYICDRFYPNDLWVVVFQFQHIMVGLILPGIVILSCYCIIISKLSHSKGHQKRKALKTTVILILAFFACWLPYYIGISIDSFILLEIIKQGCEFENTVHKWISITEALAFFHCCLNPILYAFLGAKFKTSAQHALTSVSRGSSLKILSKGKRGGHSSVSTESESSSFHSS

IC50 [nM] | SMILES
12 | CN1C(=O)[C@@H](Cc2ccc(O)cc2)NC(=O)CNC(=O)[C@H](Cc2ccc3ccccc3c2)NC(=O)[C@H](CCCNC(=N)N)NC(=O)[C@H]1CCCNC(=O)CCC(=O)NCCC[C@@H]1C(=O)N[C@@H](CCCNC(=N)N)C(=O)N[C@@H](Cc2ccc3ccccc3c2)C(=O)NCC(=O)N[C@H](Cc2ccc(O)cc2)C(=O)N1C (I: cyclo([2Nal]G[dY][dNMeOrn]R) / II: cyclo([2Nal]G[dY][dNMeOrn]R); linker I:4-II:4 via Suc)
6 | CN1C(=O)[C@@H](Cc2ccc(O)cc2)NC(=O)CNC(=O)[C@H](Cc2ccc3ccccc3c2)NC(=O)[C@H](CCCNC(=N)N)NC(=O)[C@H]1CCCN
60 | CC(=O)NCCC[C@@H]1C(=O)N[C@@H](CCCNC(=N)N)C(=O)N[C@@H](Cc2ccc3ccccc3c2)C(=O)NCC(=O)N[C@H](Cc2ccc(O)cc2)C(=O)N1C
4 | CN1C(=O)[C@@H](Cc2ccc(O)cc2)NC(=O)CNC(=O)[C@H](Cc2ccc3ccccc3c2)NC(=O)[C@H](CCCNC(=N)N)NC(=O)[C@H]1CCCNC(=O)CCCC(=O)NCCC[C@@H]1C(=O)N[C@@H](CCCNC(=N)N)C(=O)N[C@@H](Cc2ccc3ccccc3c2)C(=O)NCC(=O)N[C@H](Cc2ccc(O)cc2)C(=O)N1C (I: cyclo([2Nal]G[dY][dNMeOrn]R) / II: cyclo([2Nal]G[dY][dNMeOrn]R); linker I:4-II:4 via Glutaryl)
3 | CN1C(=O)[C@@H](Cc2ccc(O)cc2)NC(=O)CNC(=O)[C@H](Cc2ccc3ccccc3c2)NC(=O)[C@H](CCCNC(=N)N)NC(=O)[C@H]1CCCNC(=O)CCCCCCC(=O)NCCC[C@@H]1C(=O)N[C@@H](CCCNC(=N)N)C(=O)N[C@@H](Cc2ccc3ccccc3c2)C(=O)NCC(=O)N[C@H](Cc2ccc(O)cc2)C(=O)N1C (I: cyclo([2Nal]G[dY][dNMeOrn]R) / II: cyclo([2Nal]G[dY][dNMeOrn]R); linker I:4-II:4 via Suberoyl)
1000 | CC(=O)NCCC[C@@H]1C(=O)N[C@@H](CCCNC(N)=O)C(=O)N[C@@H](Cc2ccc3ccccc3c2)C(=O)NCC(=O)N[C@H](Cc2ccc(O)cc2)C(=O)N1C

Second part, the compound before the results:

SMILES | IC50 [nM]
CN1C(=O)[C@@H](Cc2ccc(O)cc2)NC(=O)CNC(=O)[C@H](Cc2ccc3ccccc3c2)NC(=O)[C@H](CCCNC(=N)N)NC(=O)[C@H]1CCCNC(=O)CCCCCCCCCCCCCCC(=O)NCCC[C@@H]1C(=O)N[C@@H](CCCNC(=N)N)C(=O)N[C@@H](Cc2ccc3ccccc3c2)C(=O)NCC(=O)N[C@H](Cc2ccc(O)cc2)C(=O)N1C (I: cyclo([2Nal]G[dY][dNMeOrn]R) / II: cyclo([2Nal]G[dY][dNMeOrn]R); linker I:4-II:4 via C16 diacid) | 33
CN1C(=O)[C@@H](Cc2ccc(O)cc2)NC(=O)CNC(=O)[C@H](Cc2ccc3ccccc3c2)NC(=O)[C@H](CCCNC(=N)N)NC(=O)[C@H]1CCCNC(=O)CNC(=O)CCCC(=O)NCC(=O)NCCC[C@@H]1C(=O)N[C@@H](CCCNC(=N)N)C(=O)N[C@@H](Cc2ccc3ccccc3c2)C(=O)NCC(=O)N[C@H](Cc2ccc(O)cc2)C(=O)N1C | 14
CN1C(=O)[C@@H](Cc2ccc(O)cc2)NC(=O)CNC(=O)[C@H](Cc2ccc3ccccc3c2)NC(=O)[C@H](CCCNC(=N)N)NC(=O)[C@H]1CCCNC(=O)C[C@H](NC(=O)CCCCCNC(=O)CN1CCN(CC(=O)O)CCN(CC(=O)O)CCN(CC(=O)O)CC1)C(=O)NCCC[C@@H]1C(=O)N[C@@H](CCCNC(=N)N)C(=O)N[C@@H](Cc2ccc3ccccc3c2)C(=O)NCC(=O)N[C@H](Cc2ccc(O)cc2)C(=O)N1C | 98
CN1C(=O)[C@@H](Cc2ccc(O)cc2)NC(=O)CNC(=O)[C@H](Cc2ccc3ccccc3c2)NC(=O)[C@H](CCCN=C(N)N)NC(=O)[C@H]1CCCNC(=O)CCCCCCCCC(=O)NCCC[C@@H]1C(=O)N[C@@H](CCCN=C(N)N)C(=O)N[C@@H](Cc2ccc3ccccc3c2)C(=O)NCC(=O)N[C@H](Cc2ccc(O)cc2)C(=O)N1C (I: cyclo([2Nal]G[dY][dNMeOrn]R) / II: cyclo([2Nal]G[dY][dNMeOrn]R); linker I:4-II:4 via Sebacoyl) | 2
CN1C(=O)[C@@H](Cc2ccc(O)cc2)NC(=O)CNC(=O)[C@H](Cc2ccc3ccccc3c2)NC(=O)[C@H](CCCN=C(N)N)NC(=O)[C@H]1CCCNC(=O)CCCC(=O)NCCC[C@@H]1C(=O)N[C@@H](CCCNC(N)=O)C(=O)N[C@@H](Cc2ccc3ccccc3c2)C(=O)NCC(=O)N[C@H](Cc2ccc(O)cc2)C(=O)N1C | 19
CN1C(=O)[C@@H](Cc2ccc(O)cc2)NC(=O)CNC(=O)[C@H](Cc2ccc3ccccc3c2)NC(=O)[C@H](CCCN=C(N)N)NC(=O)[C@H]1CCCNC(=O)CCCCC(=O)NCCC[C@@H]1C(=O)N[C@@H](CCCN=C(N)N)C(=O)N[C@@H](Cc2ccc3ccccc3c2)C(=O)NCC(=O)N[C@H](Cc2ccc(O)cc2)C(=O)N1C (I: cyclo([2Nal]G[dY][dNMeOrn]R) / II: cyclo([2Nal]G[dY][dNMeOrn]R); linker I:4-II:4 via Adipoyl) | 4
CN1C(=O)[C@@H](Cc2ccc(O)cc2)NC(=O)CNC(=O)[C@H](Cc2ccc3ccccc3c2)NC(=O)[C@H](CCCN=C(N)N)NC(=O)[C@H]1CCCNC(=O)CNC(=O)CC(=O)NCC(=O)NCCC[C@@H]1C(=O)N[C@@H](CCCN=C(N)N)C(=O)N[C@@H](Cc2ccc3ccccc3c2)C(=O)NCC(=O)N[C@H](Cc2ccc(O)cc2)C(=O)N1C | 8
CN1C(=O)[C@@H](Cc2ccc(O)cc2)NC(=O)CNC(=O)[C@H](Cc2ccc3ccccc3c2)NC(=O)[C@H](CCCNC(=N)N)NC(=O)[C@H]1CCCNC(=O)CNC(=O)CCC(=O)NCC(=O)NCCC[C@@H]1C(=O)N[C@@H](CCCNC(=N)N)C(=O)N[C@@H](Cc2ccc3ccccc3c2)C(=O)NCC(=O)N[C@H](Cc2ccc(O)cc2)C(=O)N1C | 6
CN1C(=O)[C@@H](Cc2ccc(O)cc2)NC(=O)CNC(=O)[C@H](Cc2ccc3ccccc3c2)NC(=O)[C@H](CCCN=C(N)N)NC(=O)[C@H]1CCCNC(=O)CNC(=O)CC(CC(=O)NCC(=O)NCCC[C@@H]1C(=O)N[C@@H](CCCN=C(N)N)C(=O)N[C@@H](Cc2ccc3ccccc3c2)C(=O)NCC(=O)N[C@H](Cc2ccc(O)cc2)C(=O)N1C)NC(=O)CCCCCNC(=O)CN1CCN(CC(=O)O)CCN(CC(=O)O)CCN(CC(=O)O)CC1 | 17
CN1C(=O)[C@@H](Cc2ccc(O)cc2)NC(=O)CNC(=O)[C@H](Cc2ccc3ccccc3c2)NC(=O)[C@H](CCCNC(=N)N)NC(=O)[C@H]1CCCNC(=O)CC(CC(=O)NCCC[C@@H]1C(=O)N[C@@H](CCCNC(=N)N)C(=O)N[C@@H](Cc2ccc3ccccc3c2)C(=O)NCC(=O)N[C@H](Cc2ccc(O)cc2)C(=O)N1C)NC(=O)CCCCCNC(=O)CN1CCN(CC(=O)O)CCN(CC(=O)O)CCN(CC(=O)O)CC1 (stereo partly drawn) | 31
CN1C(=O)[C@@H](Cc2ccc(O)cc2)NC(=O)CNC(=O)[C@H](Cc2ccc3ccccc3c2)NC(=O)[C@H](CCCN=C(N)N)NC(=O)[C@H]1CCCNC(=O)CCCCCCCCCCCC(=O)NCCC[C@@H]1C(=O)N[C@@H](CCCNC(N)=O)C(=O)N[C@@H](Cc2ccc3ccccc3c2)C(=O)NCC(=O)N[C@H](Cc2ccc(O)cc2)C(=O)N1C | 4
CN1C(=O)[C@@H](Cc2ccc(O)cc2)NC(=O)CNC(=O)[C@H](Cc2ccc3ccccc3c2)NC(=O)[C@H](CCCNC(=N)N)NC(=O)[C@H]1CCCNC(=O)CNC(=O)C[C@H](NC(=O)CCCCCNC(=O)CN1CCN(CC(=O)O)CCN(CC(=O)O)CCN(CC(=O)O)CC1)C(=O)NCC(=O)NCCC[C@@H]1C(=O)N[C@@H](CCCNC(=N)N)C(=O)N[C@@H](Cc2ccc3ccccc3c2)C(=O)NCC(=O)N[C@H](Cc2ccc(O)cc2)C(=O)N1C | 39
